# According to ChEMBL document CHEMBL2177040, “Down-regulation of the human VEGF gene expression by perylene monoimide derivatives” (Bioorg Med Chem Lett, 2012):
# Activity calls are given as the source filed them. The calls are words filed in the database; no cut-off is given here.
# Assays:
# Nucleic Acid [1] = experiment: Binding affinity to VEGF quadruplex DNA in human A549 cells assessed as downregulation of VEGF121 mRNA expression at 50 uM after 24 hrs by semi-quantitative RT-PCR analysis; type: cell-based
# In short: (§1)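 A549 cells (3.0 × 10^5) treated 24 h. Total RNA extracted and reverse-transcribed; cDNA amplified with gene-specific primers, with cycle number set so that product intensity tracks cDNA amount. Both VEGF bands quantified by scan densitometry and normalised to GAPDH; three separate experiments.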
# Nucleic Acid [2] = experiment: Binding affinity to VEGF quadruplex DNA in human A549 cells assessed as downregulation of VEGF protein level at 3.1 to 50 uM after 24 hrs by Western blot analysis; type: cell-based
# In short: (§2)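 A549 cells (3.0 × 10^5) exposed to a range of compound concentrations for 24 h. Lysate proteins separated by SDS-PAGE and blotted with rabbit polyclonal VEGF antibody, then HRP-conjugated goat anti-rabbit IgG. Top concentrations chosen from cytotoxicity data.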
# Nucleic Acid [3] = experiment: Binding affinity to VEGF VT-66-G-quadruplex DNA after 30 mins by DNA polymerase stop assay; type: nucleic-acid assay
# In short: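 Polymerase stop: compound (twofold dilution) with template VT-66 (100 nM) and FAM-labelled primer P16 (100 nM) in 10 mM Tris-HCl pH 7.4, denatured 95 °C 5 min, slow-cooled to 37 °C. Extension started with dNTPs, 3 mM MgCl2 and Klenow fragment (1 unit), 37 °C 30 min. Resolved on 12% denaturing PAGE; stopped/(stopped+full-length) ratio plotted against concentration.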
# [4] = Inhibition of DNA polymerase at > 1 uM
# In short: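 Klenow polymerase stop assay. Template VT-66 (100 nM) and FAM-primer P16 (100 nM) with twofold-diluted compound in 10 mM Tris-HCl pH 7.4, denatured 95 °C 5 min, slow-cooled to 37 °C. Extension started with dNTPs, 3 mM MgCl2 and Klenow fragment (1 unit), 37 °C 30 min. Products on 12% denaturing PAGE; stopped/total extended ratio plotted.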
# Nucleic Acid [5] = experiment: Binding affinity to VEGF V32G-double stranded DNA at 1 to 32 uM after 10 hrs by polyacrylamide electrophoresis; type: nucleic-acid assay
# In short: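 FAM-labeled VEGF G-rich strand (V32G, 2 µM) plus complementary C-rich strand (2 µM) with twofold-diluted compound in Tris-HCl pH 7.4, 100 mM KCl. Denatured 95 °C 5 min, slow-cooled to 55 °C, held 10 h, then rapidly cooled to 4 °C. Separated on 16% native PAGE with 50 mM KCl (4 °C, 350 V, 10 h); duplex vs monomeric quadruplex bands imaged.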
# Nucleic Acid [6] = experiment: Binding affinity to VEGF quadruplex DNA in human A549 cells assessed as downregulation of VEGF protein level at 0.2 to 2.8 uM after 24 hrs by Western blot analysis; type: cell-based; in short: as §2
# A549 [7] = experiment: Cytotoxicity against human A549 cells assessed as cell viability after 72 hrs by SRB assay; type: functional, cell-based; conditions: A549, 72 h
# In short: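 Sulforhodamine B colorimetric assay on A549 cells. IC50 derived from the concentration versus percent growth inhibition curve. Mean ± standard deviation of three independent experiments, each in triplicate.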
# Nucleic Acid [8] = experiment: Binding affinity to VEGF quadruplex DNA in human A549 cells assessed as downregulation of VEGF165 mRNA expression at 50 uM after 24 hrs by semi-quantitative RT-PCR analysis; type: cell-based; in short: as §1
# Nucleic Acid [9] = experiment: Binding affinity to VEGF quadruplex DNA in human A549 cells assessed as downregulation of VEGF165 mRNA expression after 24 hrs by semi-quantitative RT-PCR analysis; type: cell-based
# In short: (§3)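 A549 cells (3.0 × 10^5) exposed to a range of compound concentrations for 24 h; total RNA reverse-transcribed and cDNA amplified with gene-specific primers at a cycle number chosen per gene for linear signal. VEGF bands quantified by densitometry, normalized to GAPDH; three separate experiments.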
# Nucleic Acid [10] = experiment: Binding affinity to VEGF quadruplex DNA in human A549 cells assessed as downregulation of VEGF mRNA expression after 24 hrs by semi-quantitative RT-PCR analysis; type: cell-based; in short: as §3
# [11] = Solubility of the compound in Tris-HCl buffer at 40 uM at pH 7.4 after 1 to 72 hrs by spectroscopic analysis in absence of DNA; type: physicochemical; conditions: pH 7.4, 40 µM
# In short: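 Compound at 40 µM in 10 mM Tris-HCl pH 7.4 with 100 mM KCl, without DNA. Visible absorbance spectra recorded at 0, 8 and 72 h.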
# Nucleic Acid [12] = experiment: Binding affinity to Bcl2 quadruplex DNA in human A549 cells assessed as downregulation of Bcl2 mRNA expression in human A549 cells after 24 hrs by semi-quantitative RT-PCR analysis; type: cell-based
# Nucleic Acid [13] = experiment: Binding affinity to c-Myc quadruplex DNA in human A549 cells assessed as downregulation of c-Myc mRNA expression after 24 hrs by semi-quantitative RT-PCR analysis; type: cell-based
# Nucleic Acid [14] = experiment: Binding affinity to VEGF V32G-G-quadruplex DNA at 1 to 32 uM after 10 hrs by polyacrylamide electrophoresis; type: nucleic-acid assay
# In short: (§4)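 Duplex/G-quadruplex competition: FAM-labelled G-rich strand V32G (2 µM) plus complementary C-rich strand (2 µM) with twofold-diluted compound in Tris-HCl pH 7.4, 100 mM KCl; denatured 95 °C 5 min, slow-cooled to 55 °C and held 10 h, then rapidly cooled to 4 °C. Products resolved on 16% native PAGE containing 50 mM KCl (4 °C, 350 V, 10 h); duplex vs monomeric quadruplex bands imaged.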
# A549 [15] = experiment: Downregulation of COX2 mRNA expression in human A549 cells at 0.75 to 6 uM after 24 hrs by semi-quantitative RT-PCR analysis; type: functional, cell-based
# [16] = Solubility of the compound in Tris-HCl buffer at 40 uM at pH 7.4 after 1 to 72 hrs by spectroscopic analysis in presence of salmon sperm DNA duplex; type: physicochemical; conditions: pH 7.4, 40 µM
# In short: (§5)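 Visible absorbance spectra of compound (40 µM) in 10 mM Tris-HCl pH 7.4 with 100 mM KCl, without DNA, with preformed VEGF quadruplex (20 µM V32G), or with salmon sperm duplex DNA matched in absorbance to the quadruplex; recorded at 0, 8 and 72 h incubation.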
# A549 [17] = experiment: Downregulation of Max mRNA expression in human A549 cells at 0.75 to 6 uM after 24 hrs by semi-quantitative RT-PCR analysis; type: functional, cell-based
# A549 [18] = experiment: Downregulation of GAPDH mRNA expression in human A549 cells at 0.75 to 6 uM after 24 hrs by semi-quantitative RT-PCR analysis; type: functional, cell-based
# In short: (§6)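 A549 cells (3.0 × 10^5) treated 24 h at graded compound concentrations; RNA reverse-transcribed and GAPDH cDNA amplified by gene-specific PCR at a cycle number chosen for linear signal, with band intensity by semi-quantitative gel read-out.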
# Nucleic Acid [19] = experiment: Binding affinity to VEGF quadruplex DNA in human A549 cells assessed as downregulation of VEGF121 mRNA expression after 24 hrs by semi-quantitative RT-PCR analysis; type: cell-based; in short: as §3
# [20] = Solubility of the compound in Tris-HCl buffer at 40 uM at pH 7.4 after 1 to 72 hrs by spectroscopic analysis in presence of VEGF quadruplex; type: physicochemical; conditions: pH 7.4, 40 µM; in short: as §5
# A549 [21] = experiment: Downregulation of GAPDH mRNA expression in human A549 cells at 3 to 24 uM after 24 hrs by semi-quantitative RT-PCR analysis; type: functional, cell-based; in short: as §6
# Nucleic Acid [22] = experiment: Binding affinity to VEGF quadruplex DNA at 40 uM after 1 to 72 hrs by spectroscopic analysis; type: nucleic-acid assay; in short: as §5
# A549 [23] = experiment: Downregulation of COX2 mRNA expression in human A549 cells at 3 to 24 uM after 24 hrs by semi-quantitative RT-PCR analysis; type: functional, cell-based
# A549 [24] = experiment: Downregulation of Max mRNA expression in human A549 cells at 3 to 24 uM after 24 hrs by semi-quantitative RT-PCR analysis; type: functional, cell-based
# Nucleic Acid [25] = experiment: Binding affinity to VEGF quadruplex DNA in human A549 cells assessed as downregulation of VEGF protein level after 24 hrs by Western blot analysis; type: cell-based
# In short: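 A549 cells (3.0 × 10^5) treated with a range of compound concentrations for 24 h; lysate proteins separated by SDS-PAGE and blotted with rabbit polyclonal anti-VEGF, detected with HRP-conjugated goat anti-rabbit IgG.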
# [26] = Solubility of the compound in Tris-HCl buffer at 40 uM at pH 7.4 after 72 hrs by spectroscopic analysis in absence of DNA; type: physicochemical; conditions: pH 7.4, 72 h; in short: as §5
# MCF7 = experiment: Cytotoxicity against human MCF7 cells assessed as cell viability after 72 hrs by SRB assay; type: functional, cell-based; conditions: MCF7, 72 h
# Nucleic Acid [27] = experiment: Binding affinity to VEGF quadruplex DNA in human MCF7 cells assessed as downregulation of VEGF mRNA expression at 0.75 to 6 uM after 24 hrs by semi-quantitative RT-PCR analysis; type: cell-based
# Nucleic Acid [28] = experiment: Binding affinity to VEGF V32G-G-quadruplex DNA after 10 hrs by polyacrylamide electrophoresis; type: nucleic-acid assay; in short: as §4
# Nucleic Acid [29] = experiment: Binding affinity to VEGF quadruplex DNA in human HCT15 cells assessed as downregulation of VEGF mRNA expression at 0.75 to 6 uM after 24 hrs by semi-quantitative RT-PCR analysis; type: cell-based; conditions: HCT-15
# HeLa = experiment: Cytotoxicity against human HeLa cells assessed as cell viability after 72 hrs by SRB assay; type: functional, cell-based
# HCT-15 = experiment: Cytotoxicity against human HCT15 cells assessed as cell viability after 72 hrs by SRB assay; type: functional, cell-based; conditions: HCT-15, 72 h
# Nucleic Acid [30] = experiment: Binding affinity to VEGF quadruplex DNA in human HeLa cells assessed as downregulation of VEGF mRNA expression at 0.75 to 6 uM after 24 hrs by semi-quantitative RT-PCR analysis; type: cell-based
SMILES,Activity (Nucleic Acid [2]),Activity (Nucleic Acid [3]),Activity (Nucleic Acid [6]),IC50 (A549 [7]),Activity (Nucleic Acid [9]),Activity (Nucleic Acid [10]),solubility [11],Activity (Nucleic Acid [12]),Activity (Nucleic Acid [13]),Activity (Nucleic Acid [14]),Activity (A549 [15]),solubility [16],Activity (A549 [17]),Activity (A549 [18]),Activity (Nucleic Acid [19]),solubility [20],Activity (Nucleic Acid [22]),Activity (Nucleic Acid [25]),further results
C[n+]1ccc(-c2c3nc(c(-c4cc[n+](C)cc4)c4ccc([nH]4)c(-c4cc[n+](C)cc4)c4ccc([nH]4)c(-c4cc[n+](C)cc4)c4nc2C=C4)C=C3)cc1 [TMPYP4],inactive,Dose-dependent effect,inactive,43.1 µM,–,–,–,–,–,–,–,–,–,–,–,–,–,–,Activity (Nucleic Acid [1]): inactive; inhibition [4]: Active; Activity (Nucleic Acid [5]): Active; Activity (Nucleic Acid [8]): inactive
CC[N+](C)(CC)CCN1C(=O)c2ccc3c4cccc5cccc(c6ccc(c2c36)C1=O)c54.Cc1ccc(S(=O)(=O)[O-])cc1,inactive,Dose-dependent effect,inactive,3.2 µM,Dose-dependent effect,Dose-dependent effect,Insoluble,Dose-dependent effect,Dose-dependent effect,Active,inactive,soluble,inactive,inactive,Dose-dependent effect,soluble,–,–,–
O=C1c2ccc3c4ccc5c6c(ccc(c7ccc(c2c37)C(=O)N1CCN1CCCCC1)c64)C(=O)N(CCN1CCCCC1)C5=O,–,Dose-dependent effect,–,52.4 µM,Dose-dependent effect,Dose-dependent effect,Insoluble,Dose-dependent effect,Dose-dependent effect,Active,–,soluble,–,–,Dose-dependent effect,soluble,Active,Dose-dependent effect,Activity (A549 [21]): inactive; Activity (A549 [23]): inactive; Activity (A549 [24]): inactive
CCN(CC)CCN1C(=O)c2ccc3c4cccc5c(N6CCNCC6)ccc(c6ccc(c2c36)C1=O)c54,–,Dose-dependent effect,–,4 µM,Dose-dependent effect,Dose-dependent effect,–,Dose-dependent effect,Dose-dependent effect,–,inactive,soluble,inactive,inactive,Dose-dependent effect,soluble,inactive,Dose-dependent effect,solubility [26]: soluble; IC50 (MCF7): 5.5 µM; Activity (Nucleic Acid [27]): Active; Activity (Nucleic Acid [28]): Active; Activity (Nucleic Acid [29]): Active; IC50 (HeLa): 3000 nM; IC50 (HCT-15): 4.7 µM; Activity (Nucleic Acid [30]): Active
